In ChEMBL document CHEMBL1142551, “Acylamido analogs of endocannabinoids selectively inhibit cancer cell proliferation” (Bioorg Med Chem, 2008):
Calls of active or inactive are those of the source. The calls are words filed in the database; no cut-off is given here.

Tests used:
[1] = Antiproliferative activity against human WI38 cells at 10 uM after 48 hrs relative to control; format: cell-based; conditions: wi-38, 48 h
Procedure, shortened: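 WI-38 embryonic lung fibroblasts grown in DMEM with 10% FBS and passaged with trypsin. Plated in 96-well format and exposed to a single 10 µM concentration, with DMSO vehicle. CellTiter-Glo luminescence read 48 h after treatment, four replicates. Values given as percent of control ± SD.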

RAW264.7 = assay: Antiproliferative activity against mouse RAW264.7 cells at 10 uM after 48 hrs relative to control; format: functional
Procedure, shortened: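 RAW264.7 cells grown in RPMI with 10% FBS and passaged by scraping. Seeded in 96-well plates, treated at 10 µM 24 h after seeding, four replicates. CellTiter-Glo ATP luminescence read 48 h after treatment; results given as percent of vehicle-treated control with SD.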

HeLa = assay: Antiproliferative activity against human HeLa cells at 10 uM after 48 hrs relative to control; format: functional, cell-based
Procedure, shortened: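 HeLa cells grown in DMEM with 10% FBS, seeded in 96-well plates and treated 24 h after seeding. CellTiter-Glo assay run 48 h post-treatment, four replicates per concentration. Results given as mean ± SEM relative to DMSO vehicle.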

HTB126 [2] = assay: Antiproliferative activity against human HTB126 cells assessed as […] at 10 uM after 72 hrs by luciferase assay; format: functional, cell-based
Procedure, shortened: (§1)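 HTB-126 human breast tumour cells, 2000 cells/well in 24-well plates, grown 24 h, then given vehicle or agent at 10 µM final (diluted from a DMSO stock), N = 6. Parallel plates assayed at successive times after treatment by CellTiter-Glo luciferase ATP luminescence, read 15 min after adding an equal volume of reagent; raw units reported.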

HTB126 [3] = assay: Antiproliferative activity against human HTB126 cells assessed as […] at 10 uM after 48 hrs by luciferase assay; format: functional, cell-based; procedure, shortened: as §1
HTB126 [4] = assay: Antiproliferative activity against human HTB126 cells assessed as […] at 10 uM after 24 hrs by luciferase assay; format: functional, cell-based; procedure, shortened: as §1
HTB126 [5] = assay: Antiproliferative activity against human HTB126 cells assessed as […] at 10 uM after 96 hrs by luciferase assay; format: functional, cell-based; procedure, shortened: as §1
RBL-2H3 [6] = assay: Antiproliferative activity against rat RBL2H3 cells at 10 uM treated 1 hr before LPS-challenge assessed after 24 hrs relative to control; format: functional
Procedure, shortened: (§2)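 RBL-2H3 mast cells, 500 cells/well in 96-well plates, grown 24 h, medium changed and cells held 4 h. Agent added 1 h before LPS (10 ng/ml), then 24 h further incubation. Cell number by CellTiter-Glo luminescence, n = 3; values given as raw response and as percent of DMSO control.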

RBL-2H3 [7] = assay: Antiproliferative activity against rat RBL2H3 cells at 1 uM treated 1 hr before LPS-challenge assessed after 24 hrs relative to control; format: functional; procedure, shortened: as §2
RBL-2H3 [8] = assay: Antiproliferative activity against rat RBL2H3 cells at 0.1 uM treated 1 hr before LPS-challenge assessed after 24 hrs relative to control; format: functional; procedure, shortened: as §2
HTB126 [9] = assay: (§3) Antiproliferative activity against human HTB126 cells at 10 uM after 48 hrs by luciferase assay relative to control; format: functional
Procedure, shortened: (§4)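 HTB-126 cells, with matched normal HTB-125 from the same donor, in DMEM with 10% FBS. Cells seeded in 96-well plates and treated 24 h after seeding across a dose range, four replicates per point. CellTiter-Glo ATP luminescence read 48 h after treatment; values given as percent of vehicle (DMSO) wells.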

HTB126 [10] = assay: Antiproliferative activity against human HTB126 cells assessed as fluorescence units at 10 uM after 48 hrs by luciferase assay in presence of rimonabant; format: functional, cell-based
Procedure, shortened: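 HTB-126 tumor breast cells in 96-well plates. Rimonabant (10 µM) added 30 min before the test agent (10 µM). CellTiter-Glo luminescence read 48 h later, four replicates. Values reported as raw fluorescence units rather than percent, because there are two control treatments.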

HTB126 [11] = assay: Antiproliferative activity against human HTB126 cells at 0.1 to 1.0 uM after 48 hrs by luciferase assay relative to control; format: functional, cell-based
Procedure, shortened: (§5)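 Matched breast lines from the same donor: HTB-125 (normal) and HTB-126 (tumor), seeded in 96-well plates and treated 24 h after seeding, DMSO vehicle. CellTiter-Glo ATP luminescence read 48 h after treatment. Four replicates per point over a dose series; values expressed as percent of vehicle-treated wells.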

[12] = Antiproliferative activity against human HTB125 cells at 0.1 to 1.0 uM after 48 hrs by luciferase assay relative to control; format: cell-based; conditions: htb125, 48 h; procedure, shortened: as §5
[13] = as §3; format: functional; conditions: HTB126, 48 h; procedure, shortened: as §4
[14] = Antiproliferative activity against human HTB125 cells at 10 uM after 48 hrs by luciferase assay relative to control; format: cell-based; conditions: htb125, 48 h; procedure, shortened: as §5

CCCCC/C=C\C/C=C\C/C=C\CCCCC(=O)NCCO
Activity [1]: 54% | Activity (RAW264.7): 87%

CCCCCCC(C)(C)c1cc(O)c2c(c1)OC(C)(C)[C@@H]1CC=C(C(=O)O)C[C@@H]21
Activity (HeLa): Active | Activity (HTB126 [2]): Active | Activity (HTB126 [3]): Active | Activity (HTB126 [4]): Active | Activity (HTB126 [5]): Active

CCCCCCCC/C=C\CCCCCCCC(N)=O [OLEAMIDE]
Activity [1]: 94% | Activity (RAW264.7): 134%

CCCCCCCCCCCCCCCC(=O)NCCCC(=O)O [PALMITOYL GABA]
Activity (RBL-2H3 [6]): 100% | Activity (RBL-2H3 [7]): 100% | Activity (RBL-2H3 [8]): 120%

CCCCC/C=C\C/C=C\C/C=C\C/C=C\CCCC(=O)NCCCC(=O)O [ARACHIDONOYL GABA]
Activity (RBL-2H3 [6]): 15% | Activity (RBL-2H3 [7]): 120% | Activity (RBL-2H3 [8]): 100%

CCCCC/C=C\C/C=C\C/C=C\CCCCCCC(=O)NCCc1ccc(O)c(O)c1
Activity [1]: 25.5% | Activity (HeLa): Active | Activity (RAW264.7): 5.72%

COc1ccc2c(c1)c(CC(=O)O)c(C)n2C(=O)c1ccc(Cl)cc1 [INDOMETHACIN]
Activity [1]: 144% | Activity (RAW264.7): 177%

CCCCC/C=C\C/C=C\C/C=C\C/C=C\CCCC(=O)NCCO [ANANDAMIDE]
Activity [1]: 74% | Activity (RAW264.7): 110%

CCCCCCCCCCCCCCCC(=O)N[C@@H](C)C(=O)O
Activity (RBL-2H3 [6]): 10% | Activity (RBL-2H3 [7]): 90% | Activity (RBL-2H3 [8]): 110%

CCCCC/C=C\C/C=C\C/C=C\C/C=C\CCCC(=O)NCC(=O)O [ARACHIDONOYL GLYCINE]
Activity (RBL-2H3 [6]): 21% | Activity (RBL-2H3 [7]): 130% | Activity (RBL-2H3 [8]): 130%

CCCCCCCCCCCCCCCC(=O)NCCO [PALMIDROL]
Activity [1]: 130% | Activity (RAW264.7): 66%

CCCCC/C=C\C/C=C\C/C=C\C/C=C\CCCC(N)=O [ARACHIDONAMIDE]
Activity [1]: 58% | Activity (RAW264.7): 91%

CCCCCCCCCCCCCCCC(=O)N[C@@H](Cc1ccc(O)cc1)C(=O)O
Activity (HTB126 [9]): Active | Activity (HTB126 [10]): inactive | Activity (HTB126 [2]): Active | Activity (HTB126 [3]): Active | Activity (HTB126 [4]): Active | Activity (HTB126 [11]): inactive | Activity [12]: Non-toxic

CCCCCCCCCCCCCCCC(=O)NCCc1ccc(O)c(O)c1 [PALMITOYL DOPAMINE]
Activity [1]: 41.6% | Activity (RBL-2H3 [6]): 15% | inhibition at 10 µM [13]: 80% | Activity [14]: Not Active | Activity (RBL-2H3 [7]): 50% | Activity (RBL-2H3 [8]): 130% | Activity (RAW264.7): 11.1%

CCCCC/C=C\C/C=C\C/C=C\CCCCC(=O)NCCc1ccc(O)c(O)c1
Activity [1]: 38.3% | Activity (HeLa): Active | Activity (RAW264.7): 6.1%

CCCCC/C=C\C/C=C\C/C=C\C/C=C\CCCCCC(=O)NCCc1ccc(O)c(O)c1
Activity [1]: 25.7% | Activity (HeLa): Active | Activity (RAW264.7): 4.32%

CCCCCCCCCCCCCCCC(=O)NCC(=O)O [PALMITOYL GLYCINE]
Activity (RBL-2H3 [6]): 110% | Activity (RBL-2H3 [7]): 110% | Activity (HeLa): Active | Activity (RBL-2H3 [8]): 130%

CCCCCCCC/C=C\CCCCCCCC(=O)NCCO [OLEOYLETHANOLAMIDE]
Activity [1]: 140% | Activity (RAW264.7): 117%

CCCCCCCC/C=C\CCCCCCCC(=O)NCCc1ccc(O)c(O)c1 [OLEOYL DOPAMINE]
Activity [1]: 24% | Activity (HeLa): Active | Activity (RAW264.7): 7.02%

CCCCCCCCCCCCCCCC(N)=O [PALMITAMIDE]
Activity [1]: 118% | Activity (RAW264.7): 100%

CCCCC/C=C\C/C=C\C/C=C\C/C=C\CCCC(=O)NCCc1ccc(O)c(O)c1 [ARACHIDONOYL DOPAMINE]
Activity [1]: 22.1% | Activity (RBL-2H3 [6]): 14% | Activity (RBL-2H3 [7]): 70% | Activity (RBL-2H3 [8]): 110% | Activity (RAW264.7): 2.33%

CCCCC/C=C\C/C=C\C/C=C\CCCCC(N)=O
Activity [1]: 33% | Activity (RAW264.7): 94%

CCCCC/C=C\C/C=C\C/C=C\C/C=C\CCCCCC(N)=O
Activity [1]: 61% | Activity (RAW264.7): 91%

CCCCC/C=C\C/C=C\CCCCCCCC(=O)NCCO [LINOLEOYLETHANOLAMIDE]
Activity [1]: 63% | Activity (RAW264.7): 100%

CCCCC/C=C\C/C=C\C/C=C\C/C=C\CCCCCC(=O)NCCO
Activity [1]: 24% | Activity (RAW264.7): 65%

CCCCC/C=C\C/C=C\C/C=C\CCCCCCC(N)=O
Activity [1]: 58% | Activity (RAW264.7): 82%

CCCCC/C=C\C/C=C\C/C=C\CCCCCCC(=O)NCCO
Activity [1]: 54% | Activity (RAW264.7): 70%

CC/C=C\C/C=C\C/C=C\CCCCCCCC(N)=O [LINOLENAMIDE]
Activity [1]: 85% | Activity (RAW264.7): 126%

CCCCC/C=C\C/C=C\C/C=C\C/C=C\CCCC(=O)N[C@@H](C)C(=O)O
Activity (RBL-2H3 [6]): 50% | Activity (RBL-2H3 [7]): 160% | Activity (RBL-2H3 [8]): 120%
